GRK2 inh: inhibitors of human GRK2 displacing RNA aptamer. AID 488847. bead flow cytometry, FAM-aptamer displacement from GRK2. inhibition of aptamer binding, % at 10 µM. 0.59% of 330,000 active. P25098;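 active = inhibition of aptamer binding above 40%, roughly 3 SD of noise, on plates passing a quality check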;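 note: median bead fluorescence of bound FAM aptamer so fluorescent compounds give negative values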
STEP inh: blocks human striatal-enriched tyrosine phosphatase; recombinant STEP, OMFP fluorogenic substrate, fluorescence; inhibition, % at 20 µM; 0.25% of 360,000 active; AID 588621;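 active = inhibition at 20 µM, scaled per plate between control wells, above about 37%, limit read from the data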
Target sequence (P54829 whole entry, looked up): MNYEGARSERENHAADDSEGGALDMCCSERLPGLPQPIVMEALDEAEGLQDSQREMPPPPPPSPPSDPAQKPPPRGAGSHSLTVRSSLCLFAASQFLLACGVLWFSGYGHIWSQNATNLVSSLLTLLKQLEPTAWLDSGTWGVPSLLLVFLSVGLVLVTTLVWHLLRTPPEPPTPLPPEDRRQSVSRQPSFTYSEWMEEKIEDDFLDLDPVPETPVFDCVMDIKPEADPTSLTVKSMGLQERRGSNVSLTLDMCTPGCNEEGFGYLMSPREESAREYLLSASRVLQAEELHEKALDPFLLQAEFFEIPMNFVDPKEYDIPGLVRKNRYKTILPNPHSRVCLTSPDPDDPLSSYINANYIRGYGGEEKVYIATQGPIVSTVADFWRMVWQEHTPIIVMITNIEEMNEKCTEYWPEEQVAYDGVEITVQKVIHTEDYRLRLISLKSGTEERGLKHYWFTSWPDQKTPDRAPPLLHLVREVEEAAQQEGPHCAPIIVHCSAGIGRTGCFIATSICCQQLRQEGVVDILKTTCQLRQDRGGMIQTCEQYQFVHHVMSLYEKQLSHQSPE
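Assay system: isolated STEP enzyme. Buffer or medium: pH 6.0 Bis-Tris with DTT and Tween 20. Also added: fluorogenic phosphatase substrate OMFP at 25 µM final. Dosing: 20 µM, 1% DMSO. Timing: 20 min reaction, room temperature, in the dark. Measured by: fluorescence intensity, excitation 480 nm, emission 540 nm. Evaluation: normalized % inhibition.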
Scp-1 inhibitor: inhibitors of human Scp-1 phosphatase; inhibition, % at 20 µM; 0.88% of 340,000 active; AID 493091; Q9GZU7; Recombinant Scp1, phosphopeptide, malachite green phosphate absorbance;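 active = inhibition above about 50% at 20 µM, limit read from the data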
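System: SCP-1 catalytic domain; Reagent: Phospho 17-mer peptide substrate; Doses: one concentration, 20 µM, with 1.0% DMSO; Incubation: 45 min room-temperature reaction, 5 min colour, 30 min stabiliser; Signal: Phosphate-binding colour reagent, absorbance read at 630 nm.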
LMPTP inh: LMPTP (human) inhibition. 0.22% of 360,000 active. recombinant LMPTP-A, OMFP fluorogenic substrate, fluorescence intensity. inhibition, % at 20 µM. P24666;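 active = compounds that cut the enzyme signal by at least half of the control window in the single-dose screen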
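Test system: LMPTP-A phosphatase enzyme; input: 0.625 nM LMPTP-A final; reagent: OMFP substrate, 400 µM final; compound dosing: 20 µM single dose, 3% DMSO; incubation: 50 min dark incubation at room temperature; measured by: endpoint fluorescence intensity from OMFP dephosphorylation; measure: % inhibition relative to no-enzyme and uninhibited control wells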
DNMT1 inh: DNMT1 (human) enzyme inhibition | DNMT1 molecular beacon, Hinp1I cleavage, fluorescence | inhibition (reported as % activation of signal), % at 10 µM | 0.83% of 360,000 active; in the data active = inhibition above about 50%
SUMO1 PPI mod: modulators of human SUMO1-mediated protein-protein interactions. 0.33% of 360,000 active. AID 602429. inhibition, % at 20 µM. SUMO1 binding to a labelled peptide, TR-FRET, 1 h. P63165; in the data active = inhibition above about 37%
Target sequence (P63165 whole entry, looked up): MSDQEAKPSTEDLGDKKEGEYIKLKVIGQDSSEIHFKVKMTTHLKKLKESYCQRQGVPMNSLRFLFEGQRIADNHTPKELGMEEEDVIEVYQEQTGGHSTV
GRK2 inh confirm: confirmation of human GRK2 inhibitors displacing RNA aptamer; shares compounds with GRK2 inh; bead-bound GRK2, FAM-aptamer displacement, flow cytometry; aptamer displacement, % at 10 µM; 4% of 2,000 active;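 active = aptamer displacement above 40%, near three times the noise of non-fluorescent compounds, on plates passing quality checks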;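 note: negative values mostly reflect intrinsic compound fluorescence rather than true enhancement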
Aptamer quench SP: aptamer fluorescence quenching in GRK2 counter-screen; AID 504580; 2,000 tested, under 10 active; shares compounds with GRK2 inh; Carboxyfluorescein RNA aptamer on beads, flow cytometry quenching; stronger effect = lower value; fluorescence response (% of DMSO), % at 10 µM;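 active = compounds that quench the bead-bound fluorescent RNA probe, cutting fluorescence to under half of the solvent control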;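 note: counterscreen run without GRK2 so only probe quenching by compound is measured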
GRK2 confirm 2: confirmation of human GRK2 inhibitors binding RNA aptamer site. 360 tested, under 10 active. inhibition of aptamer binding, % at 10 µM. AID 504782. bead-bound GRK2, FAM-aptamer displacement, flow cytometry. shares compounds with GRK2 inh;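 active = inhibition of aptamer binding above 40%, about triple the noise seen with nonglowing compounds, on plates passing quality control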;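 note: negative values mostly come from compounds that fluoresce themselves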
FAM quench SP: counter-screen for GRK2 binding hits: quenchers of fluorescent RNA aptamer; shares compounds with GRK2 inh; fluorescence response vs DMSO, % at 10 µM; carboxyfluorescein RNA aptamer beads, flow cytometry quenching; stronger effect = lower value; 360 tested, under 10 active; AID 588494;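 active = response vs DMSO under 50%, meaning signal dropped by over half, treated as fluorescence quencher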;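 note: labelled aptamer on streptavidin beads without GRK2 as a quench counter-screen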
Numbers stand for hits; – = inactive; · = not tested or not shown. Most compounds without a hit are left out; they make up all but 2.2% or so of the library.

SMILES	GRK2 inh	STEP inh	Scp-1 inhibitor	LMPTP inh	DNMT1 inh	SUMO1 PPI mod	GRK2 inh confirm	Aptamer quench SP	others
Cc1ccc2cc(CN(Cc3nnnn3Cc3ccco3)CC3CCCO3)c(=O)[nH]c2c1C (stereo unspecified)	64.0	–	–	–	–	–	–	–
CC1=C(C(=O)OCc2ccccc2)C(c2cccc(F)c2)NC(=O)N1 (stereo unspecified)	51.0	–	–	–	–	–	–	–
CCN1CCCC1Cn1cnc2c([nH]c3ccc(Cl)cc32)c1=O (stereo unspecified)	92.0	–	–	–	–	–	–	–
CCCN(C(=O)c1ccc(N2CCCC2=O)cc1)c1c(N)n(Cc2ccccc2)c(=O)[nH]c1=O	–	–	–	–	–	–	–	–
CC1(c2ccccc2)CC(C)(C)N2C(=O)Cc3cccc1c32 (stereo unspecified)	50.0	–	–	–	–	–	–	–
Cc1cc(=O)[nH]c(SCc2cccc3ccccc23)n1	–	–	–	–	–	–	–	–
O=C1NC(=S)N/C1=C\c1ccccc1OCc1ccc(C(=O)O)cc1	–	–	–	–	–	–	·	·
CCOc1cc(N2CCOCC2)c(OCC)cc1NC(=O)c1ccc(OC)c(S(=O)(=O)N2CCOCC2)c1	–	–	–	–	–	–	–	–
C#CCOCCOCCOCCNc1nc(N2CCN(C(=O)CCCCCCCCCCNC(=O)[C@@H]([C@H](C)O)n3cc(C)nn3)CC2)nc(N2CCN(C(=O)CCCCCCCCCCNC(=O)[C@@H]([C@H](C)O)n3cc(C)nn3)CC2)n1	52.0	–	–	–	–	–	–	–
Cc1ccc(C(=O)Nc2cccc(C(=O)NCc3ccccc3)c2)cc1	–	–	–	–	–	–	–	–
COc1ccc(Nc2oc(-c3ccccc3)nc2C#N)cc1	52	–	–	–	–	–	–	–
c1ccc(C[C@H]2CN=C(Nc3ccccc3)N2CCC2CCCC2)cc1	68	–	–	–	–	–	–	–
CCOc1ccc(OCC)c(S(=O)(=O)NCCOC23CC4CC(CC(C4)C2)C3)c1	–	–	–	–	–	–	·	·
Cc1cccc2cc(C#N)c(SCC(=O)N3CC(=O)Nc4ccccc43)nc12	57.0	–	–	–	–	–	–	–
CC(=O)NC(c1ccc(F)c(F)c1)c1nc(-c2cccs2)cs1 (stereo unspecified)	·	–	·	–	–	–	·	·
CC(C)C1CC(C(=O)Nc2ccccc2)C(=O)O1 (stereo unspecified)	–	–	–	–	–	–	·	·
CCN1C(N(C)C)=NC[C@@H]1Cc1ccccc1	73.0	–	–	–	–	–	–	–
CCC(C)c1ccc(NC(=S)N2CCN(C(=O)C3CCCO3)CC2)cc1 (stereo unspecified)	74.0	–	–	–	–	–	·	·	GRK2 confirm 2=–;FAM quench SP=–
C[C@H]1O[C@@H](n2cc(F)c(=O)[nH]c2=O)[C@H](O)[C@@H]1O	–	–	–	–	–	–	·	·
COC(=O)c1ccc2nc(-c3ccco3)c(Cc3ccccc3)n2c1	·	–	·	–	–	–	·	·
Cn1c(=O)oc2cc(S(=O)(=O)NCc3ccccn3)ccc21	52	–	–	–	–	–	–	–
NC(=O)c1ccsc1NC(=O)COC(=O)c1ccc([N+](=O)[O-])o1	80.0	–	–	–	–	–	–	–
CCc1nc2ccc(C(=O)Nc3cc(-c4ccccc4)ccc3OC)cn2c1N(CCN(C)C)CC1CC1	·	–	·	–	–	–	·	·
COc1cccc(C(NC(C)=O)c2ccc3cccnc3c2O)c1 (stereo unspecified)	80	–	–	–	–	–	–	–
Cc1cc2cc(CNC(=O)Nc3cccc(Cl)c3)ccc2n1C	44	–	–	–	69	–	–	–
SMILES	GRK2 inh	STEP inh	Scp-1 inhibitor	LMPTP inh	DNMT1 inh	SUMO1 PPI mod	GRK2 inh confirm	Aptamer quench SP	others
Cc1cccc(NC(=O)CSc2c3c(nc4ccccc24)CCC3)n1	–	–	–	–	–	–	·	·	GRK2 confirm 2=–;FAM quench SP=–
O=C(C[n+]1cccc2ccccc21)c1ccc(Br)cc1	–	–	–	–	–	–	·	·
COc1cc2c(cc1OC)C(CNC(=O)C=Cc1ccccc1)C2 (stereo unspecified)	·	–	·	–	–	–	·	·
CN(CC(=O)Nc1ccccc1Cl)C(=O)Cn1cc(C(F)(F)F)cc(Cl)c1=O	–	–	–	–	–	–	·	·
COc1ccccc1-c1cc2nc(-c3ccccc3)cc(N3CCN(C(=O)c4ccco4)CC3)n2n1	·	–	·	–	–	–	·	·
Cc1c(N2C(=O)c3ccc4c5c(ccc(c35)C2=O)CC4)c(=O)n(-c2ccccc2)n1C	46.0	–	64.8	52.5	90.4	–	–	–
COc1ccc(-c2nn(-c3ccccc3)cc2C2CC(c3cccs3)=NN2C(=O)CCC(=O)O)cc1 (stereo unspecified)	–	–	–	–	–	–	·	·
CC(=O)NN1C(=O)/C(=C\c2ccccc2)SC1=S	–	–	–	–	–	–	·	·
CCc1ccc2nc3c(c(C(=O)O)c2c1)CCC3	–	–	–	–	–	–	·	·	GRK2 confirm 2=–;FAM quench SP=–
CCN1CCN(C(=O)c2ccc3nc(-c4ccccc4)c(-c4ccccc4)nc3c2)CC1	–	–	–	–	–	–	·	·
O=C1C=CC(=O)c2c(O)c(N3CCN(CCOCCO)CC3)c(Br)c(O)c21	·	86	70	77	98	109	·	·
CC(=O)N/C(=C\c1ccccc1)C(=O)NCc1ccc2c(c1)OCO2	64	–	–	–	–	–	–	–
Cc1cccc(N(CC(N)=O)S(C)(=O)=O)c1C	–	–	–	–	–	–	–	–
OC(c1cccc(Cl)c1)c1nc(-c2csc3ccccc23)cs1 (stereo unspecified)	·	–	·	–	–	–	·	·
C[C@H](CO)N1C[C@H](C)[C@@H](CN(C)C(=O)Nc2ccc(C(F)(F)F)cc2)Oc2ccc(NC(=O)Nc3ccccc3)cc2C1=O	–	–	–	–	–	–	·	·
COC(=O)[C@@]12C[C@@H](CC(=O)NCc3cccc(C(F)(F)F)c3)C(=O)N(CCc3ccc(OC)c(OC)c3)C1=CCC(C)(C)C2	·	·	·	–	·	–	·	·
Cc1ccc(-c2ccccc2)n1-c1ccc(C(=O)O)cc1	51	–	–	–	–	–	–	–	GRK2 confirm 2=–;FAM quench SP=–
C=CCn1c(SCC(=O)NC)nc2sc3c(c2c1=O)CCC3	–	–	–	–	–	–	·	·	GRK2 confirm 2=–;FAM quench SP=–
O=C(CSc1nncn1-c1ccccc1)c1c[nH]c2ccccc12	51.0	–	–	–	–	–	–	–
C=CCn1c(SCC(=O)NCC)nc2sc3c(c2c1=O)CCC3	–	–	–	–	–	–	·	·	GRK2 confirm 2=–;FAM quench SP=–
C[C@@H]1CN([C@H](C)CO)C(=O)CCCn2nncc2CO[C@@H]1CN(C)S(=O)(=O)c1ccc2ccccc2c1	·	–	·	–	–	–	·	·
